Assay results published in article PMC10996840 (RSC Advances, 2024).
“And” between values parts separate entries of the source, which are not always exact repeats. Equal values may be shown once. Read-outs that look alike come from different tables or passages of the source.

Key:
[1] = tested on: HepG2 cells; assay: MTT cytotoxicity assay against HepG2 cells; type: cell-based, human
Procedure, shortened: (§1)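 Cells kept in RPMI-1640 with L-glutamine at 37 °C under 5% CO2. Plated at 5 × 10^4 cells per well in triplicate. Next day they received test compound at 0.01, 0.1, 1, 10 and 100 μM. Viability read by MTT. IC50 came from a nonlinear dose–response fit of % viability against concentration.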

[2] = biological target: T1, PIM-1 kinase (Homo sapiens, UniProt P11309); conditions: read-out: IC50 ± SD PIM-1 kinase inhibition; previously reported value ref 32; cited from earlier work
[3] = tested on: MCF-10A cells; assay: MTT cytotoxicity assay against normal MCF-10A cells; type: cell-based; conditions: for IC50: Homo sapiens, MCF-10A, read-out: IC50 ± SD MCF-10A; for IC50 ± SD MCF-10A: MTT assay, normal MCF-10A cells, mean ± SD, n = 3
Procedure, shortened: as §1

[4] = biological target: T1, PIM-1 kinase; assay: PIM-1 kinase inhibitory assay; type: biochemical; conditions: for % of PIM-1 inhibition: concentration not given
[5] = tested on: MCF-7 cells; assay: DNA content flow cytometry cell cycle analysis; type: cell-based, human; conditions: MCF-7 cells treated at IC50 = 0.57 μM, 48 h
[6] = tested on: MCF-7 cells; assay: Annexin V/PI staining flow cytometry; type: cell-based, human; conditions: MCF-7 cells treated at IC50 = 0.57 μM, 48 h
Procedure, shortened: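 MCF-7 cells seeded at 3–5 × 10^5 per well, incubated overnight, then exposed to test compound for 48 h. Supernatant and cells collected and rinsed in ice-cold PBS. Resuspended in annexin binding buffer (CaCl2, NaCl, Hepes/NaOH, pH 7.4) with annexin V-FITC (1:100) and PI (10 μg mL−1), kept 30 min in the dark, then analysed on a FACSCalibur flow cytometer.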

[7] = tested on: P53, Bax, caspases-3,8,9, Bcl-2 and PIM-1 gene expression in MCF-7 cells; assay: RT-PCR of apoptosis-related genes; type: cell-based, human; conditions: MCF-7, IC50 = 0.57 μM, 48 h, normalized to β-actin, control = 1
Procedure, shortened: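 MCF-7 cells treated with test compound for 48 h, then taken for RT-PCR of apoptosis-related genes. Ct values were normalised to β-actin to give relative expression as fold change versus untreated control (set to 1). Values average three independent runs.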

[8] = read-out: IC50 ± SD HepG2, MTT assay, liver cancer HepG2 cells, mean ± SD, n = 3

T1 sequence (P11309 whole entry): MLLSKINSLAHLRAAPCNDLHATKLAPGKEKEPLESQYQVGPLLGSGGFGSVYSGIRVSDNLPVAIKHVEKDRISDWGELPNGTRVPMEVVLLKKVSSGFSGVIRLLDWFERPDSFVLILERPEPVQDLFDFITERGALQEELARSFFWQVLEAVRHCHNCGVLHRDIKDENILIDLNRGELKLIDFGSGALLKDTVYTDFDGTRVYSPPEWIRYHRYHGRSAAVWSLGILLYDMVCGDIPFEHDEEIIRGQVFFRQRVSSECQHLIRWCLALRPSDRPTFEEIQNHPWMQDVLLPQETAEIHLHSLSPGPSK

CN[C@@H]1C[C@H]2O[C@@](C)([C@@H]1OC)n1c3ccccc3c3c4c(c5c6ccccc6n2c5c31)C(=O)NC4 [Staurosporine, reference compound]
IC50 ([1]; Homo sapiens, HepG2, read-out: IC50 ± SD HepG2): 5.07 ± 0.36 µM

N[C@H]1CC[C@H](Nc2nc(Nc3cccc(C(F)(F)F)c3)c3c(=O)[nH]ccc3n2)CC1 [SKI-O-068]
IC50 [2]: 0.123 ± 0.014 µM

N#Cc1c(-c2ccc(Cl)cc2)c2c(=O)[nH]c(CCl)nc2n(C2CCCCC2)c1=O [Compound 6, 2-(Chloromethyl)-5-(4-chlorophenyl)-8-cyclohexyl-4,7-dioxo-3,4,7,8-tetrahydropyrido[2,3-d]pyrimidine-6-carbonitrile]
IC50 [3]: 43.5 ± 2.9 µM | IC50 ± SD MCF-10A [3]: non-toxic | IC50 [4]: 0.0346 ± 0.00018 µM | % of PIM-1 inhibition [4]: 89.6 ± 2.1%

N#Cc1c(-c2ccc(Cl)cc2)c2c(=O)[nH]nnc2n(C2CCCCC2)c1=O [Compound 11, 5-(4-Chlorophenyl)-8-cyclohexyl-4,7-dioxo-3,4,7,8-tetrahydropyrido[2,3-d][1,2,3]triazine-6-carbonitrile]
IC50 [3]: ≥ 50 µM | IC50 ± SD MCF-10A [3]: non-toxic | IC50 [4]: 0.0214 ± 0.00024 µM | % of PIM-1 inhibition [4]: 92.1 ± 1.9%

N#Cc1c(-c2ccc(Cl)cc2)c2c(=O)[nH]c(=S)[nH]c2n(C2CCCCC2)c1=O [Compound 10, 5-(4-Chlorophenyl)-8-cyclohexyl-4,7-dioxo-2-thioxo-1,2,3,4,7,8-hexahydropyrido[2,3-d]pyrimidine-6-carbonitrile]
IC50 [3]: ≥ 50 µM | IC50 ± SD MCF-10A [3]: non-toxic | IC50 [4]: 0.0172 ± 0.0002 µM | % of PIM-1 inhibition [4]: 94.6 ± 2.1%

N#Cc1c(-c2ccc(Cl)cc2)c2c(=O)[nH]c(-c3ccc(Cl)cc3Cl)nc2n(C2CCCCC2)c1=O [Compound 4, 5-(4-Chlorophenyl)-8-cyclohexyl-2-(2,4-dichlorophenyl)-4,7-dioxo-3,4,7,8-tetrahydropyrido[2,3-d]pyrimidine-6-carbonitrile]
cell population at G2/M phase ([5]; control 18.86%): 4.47% | cell population at G1 phase ([5]; control 48.37%): 56.36% | IC50 [1, 8]: 1.13 ± 0.19 µM | IC50 [3]: 47.6 ± 3.1 µM | IC50 ± SD MCF-10A [3]: non-toxic | early apoptosis (Q4) [6]: 22.11% | increase of cell apoptosis versus untreated control [6]: 58.29 fold and 58.3 fold | late apoptosis (Q2) [6]: 14.03% | total apoptosis ([6]; untreated control 0.62%): 36.14% | IC50 [4]: 0.0114 ± 0.00013 µM | % of PIM-1 inhibition [4]: 97.8 ± 1.8% | Bax gene expression fold change [7]: 6.7 fold | Bcl-2 gene expression fold change [7]: 0.11 fold | P53 gene expression fold change [7]: 7.9 fold | PIM-1 gene expression fold change [7]: 0.31 fold | caspase-3 gene expression fold change [7]: 11.2 fold | caspase-8 gene expression fold change [7]: 1.23 fold | caspase-9 gene expression fold change [7]: 8.9 fold

N#Cc1c(-c2ccc(Cl)cc2)c2c(=O)[nH]cnc2n(C2CCCCC2)c1=O [Compound 9, 5-(4-Chlorophenyl)-8-cyclohexyl-4,7-dioxo-3,4,7,8-tetrahydropyrido[2,3-d]pyrimidine-6-carbonitrile]
IC50 [1, 8]: 4.6 ± 0.34 µM
